Most compounds without a hit are left out; they make up all but 3.6% or so of the library.
SENP1 inh = blocks the human SENP1 SUMO protease catalytic domain | inhibition, % at 10 µM | 0.21% of 360,000 active | recombinant SENP1 catalytic domain, CyPet-SUMO1-YPet FRET cleavage;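 active means inhibition at least 30% at 10 µM, raw YFP signal under a set limit, fluorescence ratio 0.5 to 1.5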;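 further: 0% = enzyme with DMSO and 100% = no enzyme wells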
Target sequence (Q9P0U3 419-644 limits assumed): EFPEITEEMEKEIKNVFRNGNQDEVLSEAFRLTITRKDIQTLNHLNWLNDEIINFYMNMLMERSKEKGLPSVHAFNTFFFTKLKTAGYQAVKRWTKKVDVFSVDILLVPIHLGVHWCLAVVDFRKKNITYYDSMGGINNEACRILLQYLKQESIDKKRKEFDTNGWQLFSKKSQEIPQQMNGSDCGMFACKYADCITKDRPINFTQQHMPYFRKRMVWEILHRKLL
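system = hSENP1 catalytic domain, recombinant | reagent = SFCypet-SUMO1-SFYpet substrate at 25 nM | doses = one dose per compound, 10 µM, 0.5% DMSO | incubation = enzyme reaction for 50 min at room temperature, dark | measured by = FRET, CFP and YFP emission | controls = no-enzyme low, enzyme-DMSO high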
UCH37 DUB inh = blocks the human deubiquitinase UCH37 | Q9Y5K5 | purified proteasome/UCH37, Ub-AMC cleavage fluorescence | 0.33% of 330,000 active | inhibition, % (concentration not given with the values);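 active means mean inhibition over replicate wells above about 20%, limit read from the data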;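 further: 0% = compound-free wells with enzyme and 100% = wells lacking proteasome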
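Material: human UCH37 enzyme supplied as purified proteasome complex. Measure: % inhibition of Ub-AMC cleavage fluorescence. Medium: pH 7.4 Tris-HCl (50 mM) with ovalbumin, ATP-MgCl2, DTT. Times: 30 min preincubation with enzyme, 25 min cleavage at room temperature. Detection: AMC fluorescence intensity at 355/460 nm.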
GRIN3A LBD mod = modulates the human NR3A ligand-binding domain | NR3A LBD differential scanning fluorimetry, Tm shift; 0% = protein alone, 100% = glycine-bound protein | Tm shift relative to glycine control, % at 25 µM | 2.5% of 340,000 active;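 active means melting temperature shift of at least 10% of the positive control shift, at one fixed dose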
ATG4B inhibitor = ATG4B (human) cysteine protease inhibition; inhibition, % at 8.33 µM; ATG4B cleavage of LC3-PLA2, NBD-HPC fluorescence, 1 h; AID 504462; Q9Y4P1; 0.51% of 340,000 active; in the data active means inhibition above about 40%
NadD block = inhibitors of Staphylococcus aureus NadD. purified NadD enzyme, colorimetric absorbance read-out. inhibition, % at 20 µM. 0.78% of 360,000 active. AID 602399; in the data active means inhibition above about 26%
* marks the source's active call; other numbers are inactive results; . = not tested or not shown.

SMILES	SENP1 inh	UCH37 DUB inh	GRIN3A LBD mod	ATG4B inhibitor	NadD block
Cc1cc(N=Nc2ccc(C)c(N=Nc3cc(C)c(N)cc3N)c2)c(N)cc1N	16	.	10*	-2	30*
CCNc1nc(NCC)n2c(SCC(=O)O)nnc2n1	-2	34*	2	-3	4
O=C(CN1C(=O)NC2(CCCC2)C1=O)N1CCN(S(=O)(=O)c2ccccc2F)CC1	-3	3	13*	-3	0
S=c1[nH]nc(-c2ccc(Br)cc2)n1Cc1ccccc1	0	4	14*	-2	3
COc1ccc(NCc2nnc(SCC(=O)Nc3nc(-c4ccccc4)cs3)n2-c2ccccc2)cc1	-2	3	12*	-3	29
Cc1cc(Nc2ccccc2)nc(-c2ccccc2O)n1	-37	-7	11*	0	1
CCc1ccc(NC(=O)C(=O)NN=C(C)CC(=O)NCc2ccc(Cl)cc2)cc1	.	1	.	.	.
Cc1ccc(-c2cn3cccc(C)c3n2)cc1	-3	-10	23*	-3	2
CC1(C)C(c2cccs2)=[N+]([O-])C2(CCCCCC2=NO)N1O (stereo not given)	.	-1	.	.	.
CCOc1ccc(CNC(=S)NCc2ccc(OCC)cc2)cc1	1	1	-6	0	4
CC(=O)Nc1ccc(N=Nc2ccc(O)cc2)cc1	3	16	15*	5	0
Cc1cccc(N2CC(C(=O)Nc3nnc(SCc4cccnc4)s3)CC2=O)c1 (stereo not given)	0	3	-2	-7	15
O=C(CN1c2ccccc2Sc2ccccc21)NNC(=O)Nc1ccc(Cl)cc1	1	5	39*	2	6
O=C(Nc1ccncc1)Nc1ccc(Cl)cc1	1	3	26*	0	0
Nc1nc2ccccc2n1/N=C/c1ccc(-c2ccccc2)o1	-60	.	30*	6	2
COc1ccc(-c2csc(-n3ncc(C(=O)O)c3C(F)(F)F)n2)cc1	2	0	3	5	-9
CCOc1cc(NC(=O)c2ccco2)c(OCC)cc1NC(=O)CCc1ccccc1OC	-21	-16	15*	-5	-8
CCN(Cc1ccccc1)S(=O)(=O)c1ccc(S(=O)(=O)N(Cc2cccc(OC)c2)CC2CCCO2)cc1 (stereo not given)	-1	2	2	7	-1
Cc1cccn2c(=O)c3cc(C#N)c(=N)n(Cc4cccnc4)c3nc12	-130	-7	-1	-6	-2
CCOC(=O)C(=O)N(Nc1ccc(C)cc1)c1ccc(C)cc1	2	1	11*	-1	-8
CCOC(=O)C1=C(c2ccccc2)NC(SCC(=O)Nc2ccc(C)cc2)=C(C#N)C1c1ccco1 (stereo not given)	2	-1	4	7	14
Cc1snc(SCC(=O)NN=C(N)COc2cccc(C(F)(F)F)c2)c1C#N	.	1	.	.	.
Clc1ccc(-c2cn3cc(Br)ccc3n2)cc1Cl	1	2	-26	2	6
O=C(Oc1ccc(/C=N/NC(=O)c2ccccc2O)cc1)c1ccccc1	-5	.	13*	3	22
Cc1ccc(NC(=O)c2ccccc2)cc1	1	0	6	-12	-2
SMILES	SENP1 inh	UCH37 DUB inh	GRIN3A LBD mod	ATG4B inhibitor	NadD block
COc1ccc(NC(=O)CC2C(=O)N(c3cccc(OC)c3)C(=O)N2C(C)C)cc1 (stereo not given)	0	3	5	-7	0
COc1cccc(Cn2cc(C=NNC(=O)c3cc(O)cc(O)c3)c3ccccc32)c1	.	-28	.	.	.
CC(C)(C)c1cc(C=NO)cc(C(C)(C)C)c1O	.	5	.	.	.
COCc1cc(C)nc(OCC(=O)NN=Cc2ccc(-c3cccc([N+](=O)[O-])c3)o2)c1C#N	.	16	.	.	.
COc1ccc(C=NNc2nc(C(=O)O)cs2)cc1	.	7	.	.	.
O=C(NCCc1ccccc1)c1cccc2c1C(=O)c1ccc(N3CCOCC3)cc1S2(=O)=O	-28	0	-2	-10	4
CCC(=O)Nc1cccc(C2=NOC3(C2)C[C@@H](C(N)=O)N(C(=O)COc2ccc(Cl)cc2)C3)c1 (stereo not given in full)	-3	0	1	-17	3
CCCCCCN1C=CC(=C2C(=O)c3ccccc3C2=O)C=C1	48*	1	-6	-8	3
COc1cc(C(C)=NNC(=O)CSc2nncn2C)ccc1OCc1ccccc1Cl	.	2	.	.	.
Brc1ccc(-c2ccc(C=NNc3nncc(-c4ccccc4)n3)o2)cc1	.	8	.	.	.
O=C(OCCN=C1NS(=O)(=O)c2ccccc21)C1CC(=O)N(c2ccc(Cl)cc2)C1 (stereo not given)	2	-1	24*	-10	4
O=C(Nc1cccc(S(=O)(=O)N2CCCCC2)c1)C1CCCC1	-2	-1	22*	-2	-5
Oc1ccccc1Nc1nc(-c2ccccc2O)nc2ccccc12	0	-1	28*	-6	6

High-throughput results (PubChem BioAssay)
